Experimental findings from ChEMBL document CHEMBL3875172, “Evaluation of the anti-malarial activity and cytotoxicity of 2,4-diamino-pyrimidine-based kinase inhibitors” (Eur J Med Chem, 2016) are described below.

Data set [1] can be described thus: Cytotoxicity against African green monkey Vero cells at 10 uM after 4 days by fluorescence assay. Format: toxicity, cell-based. As to conditions: chlorocebus sabaeus, 96 h. The method, boiled down:
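GFP-expressing Vero cells (stably transfected with pEGFP-N1), maintained in MEM with 10% heat-inactivated FBS, L-glutamine, pyruvate and geneticin. Seeded at 3.3 × 10^4 cells/ml onto compound at […] (so in the source), then incubated 4 days at 37 °C, 5% CO2. Read by bottom fluorescence (ex 530/em 590 nm) as percent cytotoxicity. Ellipticine positive control; 0.5% DMSO negative control.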

Data set [2] concerns Plasmodium falciparum. Description: Antimalarial activity against multidrug-resistant Plasmodium falciparum K1 infected human erythrocytes assessed as reduction in parasite viability after 24 hrs by [3H]-hypoxanthine incorporation assay. It counts as functional. The method, boiled down: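 K1 parasites cultured in RPMI-1640 with 25 mM HEPES, 25 mM NaHCO3, 10% […] human serum and erythrocytes at 37 C, 3% CO2. Early ring-stage culture (1% parasitemia, 1.5% Hct) was exposed to compounds in duplicate for 24 h, then [3H]hypoxanthine was added for a further 18-20 h. Incorporation was scintillation-counted, and IC50 (50% growth reduction) was taken from fitted curves. The vehicle was 0.5% DMSO.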

Data set [3] has as its target Tyrosine-protein kinase JAK2 (Homo sapiens, UniProt O60674). Briefly: Inhibition of human JAK2 using poly (Glu:Tyr) as substrate. The method, boiled down:
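Antibody Beacon tyrosine kinase fluorescence assay, run as for EGFR. Reaction held 10 ng JAK2 enzyme, 0.1 mg/ml poly(Glu:Tyr) and 0.1 mg/ml ATP.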

The target in data set [4] is Epidermal growth factor receptor (Homo sapiens, UniProt P00533). Description: Inhibition of human EGFR using poly (Glu:Tyr) as substrate measured for 1.5 hrs by oregon green 488 dye-based fluorescence assay.
Sequence of Epidermal growth factor receptor (P00533 whole entry): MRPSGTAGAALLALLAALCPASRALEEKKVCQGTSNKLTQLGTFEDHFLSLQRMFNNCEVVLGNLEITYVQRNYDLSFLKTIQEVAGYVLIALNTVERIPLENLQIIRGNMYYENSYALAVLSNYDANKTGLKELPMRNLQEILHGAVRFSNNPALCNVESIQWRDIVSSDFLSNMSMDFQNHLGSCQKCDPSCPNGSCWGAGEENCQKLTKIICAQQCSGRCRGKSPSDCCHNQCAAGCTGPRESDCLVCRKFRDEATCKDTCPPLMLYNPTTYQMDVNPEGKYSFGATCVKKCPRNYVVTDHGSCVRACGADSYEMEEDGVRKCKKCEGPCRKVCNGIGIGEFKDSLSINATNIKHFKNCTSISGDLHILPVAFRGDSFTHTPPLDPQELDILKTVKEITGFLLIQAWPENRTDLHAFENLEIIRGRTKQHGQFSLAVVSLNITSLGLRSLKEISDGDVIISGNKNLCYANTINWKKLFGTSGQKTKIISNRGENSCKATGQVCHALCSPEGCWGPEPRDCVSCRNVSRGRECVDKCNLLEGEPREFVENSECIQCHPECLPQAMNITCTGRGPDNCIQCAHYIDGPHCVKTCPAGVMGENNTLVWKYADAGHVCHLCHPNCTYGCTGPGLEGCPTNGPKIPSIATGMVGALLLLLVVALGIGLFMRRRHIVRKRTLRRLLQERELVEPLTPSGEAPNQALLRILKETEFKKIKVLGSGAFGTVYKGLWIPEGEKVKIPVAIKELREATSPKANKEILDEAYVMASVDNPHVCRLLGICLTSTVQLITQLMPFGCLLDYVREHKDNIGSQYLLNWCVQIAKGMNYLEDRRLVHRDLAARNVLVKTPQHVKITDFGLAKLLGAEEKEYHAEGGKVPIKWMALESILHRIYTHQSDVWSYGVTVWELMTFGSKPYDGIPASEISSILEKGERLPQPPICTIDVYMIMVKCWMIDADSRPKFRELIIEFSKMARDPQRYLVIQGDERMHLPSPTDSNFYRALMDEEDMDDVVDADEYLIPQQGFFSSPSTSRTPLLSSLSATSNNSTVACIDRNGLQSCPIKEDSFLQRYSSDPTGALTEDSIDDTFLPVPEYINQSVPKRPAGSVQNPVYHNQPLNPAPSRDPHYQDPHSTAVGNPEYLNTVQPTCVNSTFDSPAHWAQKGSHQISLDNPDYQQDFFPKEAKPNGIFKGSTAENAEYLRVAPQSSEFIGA
In data set [5] the target is T1, Tyrosine-protein kinase JAK3 (Homo sapiens, UniProt P52333).
T1 sequence (P52333 whole entry): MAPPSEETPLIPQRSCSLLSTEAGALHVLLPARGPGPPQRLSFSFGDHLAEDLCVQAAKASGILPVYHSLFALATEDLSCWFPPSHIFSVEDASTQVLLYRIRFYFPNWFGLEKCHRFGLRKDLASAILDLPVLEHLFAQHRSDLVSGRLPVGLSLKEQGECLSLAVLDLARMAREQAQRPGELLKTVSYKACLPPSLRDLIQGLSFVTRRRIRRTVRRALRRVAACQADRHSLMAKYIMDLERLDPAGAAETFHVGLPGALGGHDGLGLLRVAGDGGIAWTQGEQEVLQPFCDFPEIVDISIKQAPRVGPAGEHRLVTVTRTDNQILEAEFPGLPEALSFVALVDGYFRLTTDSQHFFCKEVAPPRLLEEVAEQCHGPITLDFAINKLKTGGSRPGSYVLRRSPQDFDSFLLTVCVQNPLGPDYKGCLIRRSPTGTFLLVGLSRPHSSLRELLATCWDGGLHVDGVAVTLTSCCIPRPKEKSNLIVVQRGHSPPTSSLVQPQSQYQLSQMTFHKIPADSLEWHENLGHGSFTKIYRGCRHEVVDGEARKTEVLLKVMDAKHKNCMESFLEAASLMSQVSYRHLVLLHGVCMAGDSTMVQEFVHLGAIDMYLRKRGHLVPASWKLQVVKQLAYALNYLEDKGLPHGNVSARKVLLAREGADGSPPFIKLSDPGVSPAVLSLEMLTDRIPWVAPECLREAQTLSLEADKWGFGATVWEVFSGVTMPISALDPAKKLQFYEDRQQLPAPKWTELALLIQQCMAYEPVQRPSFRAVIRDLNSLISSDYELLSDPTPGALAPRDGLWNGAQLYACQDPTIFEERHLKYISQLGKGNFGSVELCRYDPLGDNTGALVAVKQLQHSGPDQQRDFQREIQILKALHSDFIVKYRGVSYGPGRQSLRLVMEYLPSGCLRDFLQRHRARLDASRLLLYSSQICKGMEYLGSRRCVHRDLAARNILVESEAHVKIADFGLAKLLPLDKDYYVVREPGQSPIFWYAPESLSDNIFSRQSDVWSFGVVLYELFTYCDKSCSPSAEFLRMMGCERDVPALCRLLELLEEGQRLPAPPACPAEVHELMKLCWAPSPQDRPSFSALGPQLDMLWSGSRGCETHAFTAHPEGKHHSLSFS
Briefly: Inhibition of human JAK3 using poly (Glu:Tyr) as substrate. The method, boiled down: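 Antibody Beacon tyrosine kinase fluorescence assay, run as for EGFR. Reaction held 3 ng JAK3 enzyme, 0.1 mg/ml poly(Glu:Tyr) and 0.1 mg/ml ATP.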

Data set [6] can be described thus: Cytotoxicity against human A549 cells after 72 hrs by MTT assay. Format: toxicity, cell-based. The method, boiled down: (§1)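 Dose-response MTT assay in cells grown in DMEM with 10% FBS, penicillin and streptomycin at 37 °C, 5% CO2. Cells were precultured 16–18 h, then exposed to compound for 72 h. MTT was added for 3 h, formazan dissolved in DMSO, and absorbance read at 570 nm. Gefitinib positive control; 0.5% DMSO negative control.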

Data set [7] can be described thus: Cytotoxicity against African green monkey Vero cells after 72 hrs by MTT assay. It counts as toxicity, cell-based, Chlorocebus sabaeus. The method, boiled down: as §1
(In general: Tetrazolium assays rely on reduction of a dye to a coloured formazan, in cell work by metabolically active cells.)

Data set [8] has as its system Plasmodium falciparum. Briefly: Antimalarial activity against Plasmodium falciparum 3D7 by high throughput screening assay. It counts as functional.
Data set [9] in a line: Cytotoxicity against human HepG2 cells at 10uM. To be noted: hepg2, 10 µM. It counts as toxicity, cell-based.

The term IC50 denotes the concentration that gives 50% inhibition. The term EC50 denotes the midpoint of the concentration-response curve.

Sequence of Tyrosine-protein kinase JAK2 (O60674 whole entry): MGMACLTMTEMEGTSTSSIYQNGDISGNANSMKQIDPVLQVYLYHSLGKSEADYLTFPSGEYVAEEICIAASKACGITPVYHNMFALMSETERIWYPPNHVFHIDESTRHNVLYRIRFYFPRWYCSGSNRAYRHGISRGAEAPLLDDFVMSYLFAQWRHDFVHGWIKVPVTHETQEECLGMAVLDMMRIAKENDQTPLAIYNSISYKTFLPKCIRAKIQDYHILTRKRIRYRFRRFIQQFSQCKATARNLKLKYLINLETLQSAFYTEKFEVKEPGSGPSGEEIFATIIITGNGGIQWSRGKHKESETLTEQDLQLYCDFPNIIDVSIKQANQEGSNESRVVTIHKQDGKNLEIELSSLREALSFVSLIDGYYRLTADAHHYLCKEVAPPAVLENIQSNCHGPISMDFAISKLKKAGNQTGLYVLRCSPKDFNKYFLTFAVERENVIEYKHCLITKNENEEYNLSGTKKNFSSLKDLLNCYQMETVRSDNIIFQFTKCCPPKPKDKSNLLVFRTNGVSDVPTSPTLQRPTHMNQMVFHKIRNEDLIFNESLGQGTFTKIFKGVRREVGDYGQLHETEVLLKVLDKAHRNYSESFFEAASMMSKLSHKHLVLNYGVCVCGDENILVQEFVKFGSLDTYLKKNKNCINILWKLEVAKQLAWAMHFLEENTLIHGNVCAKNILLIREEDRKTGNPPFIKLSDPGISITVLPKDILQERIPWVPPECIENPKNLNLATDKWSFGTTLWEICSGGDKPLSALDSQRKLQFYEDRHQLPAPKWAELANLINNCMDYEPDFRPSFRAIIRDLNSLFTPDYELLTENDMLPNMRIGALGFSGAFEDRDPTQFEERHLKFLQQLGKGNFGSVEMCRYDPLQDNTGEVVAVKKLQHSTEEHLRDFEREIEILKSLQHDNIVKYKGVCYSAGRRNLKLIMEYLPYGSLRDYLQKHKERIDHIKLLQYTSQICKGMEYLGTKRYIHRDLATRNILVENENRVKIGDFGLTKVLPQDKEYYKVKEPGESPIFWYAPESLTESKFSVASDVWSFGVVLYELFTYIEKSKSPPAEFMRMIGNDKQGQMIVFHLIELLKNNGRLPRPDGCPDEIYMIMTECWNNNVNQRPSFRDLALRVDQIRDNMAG

As to `Cc1cc(Nc2nc(Nc3cccc(S(N)(=O)=O)c3)ncc2C#N)ccc1N1CCN(C)CC1`, the Activity in data set [1] was 33%.
On the same count and under the same terms, next, `Cc1cccc(Nc2ccnc(Nc3ccc(N4CCOCC4)cc3)n2)c1`: 74%.
Take `NC(=O)c1ccccc1Nc1ccnc(Nc2ccc(N3CCOCC3)cc2)n1`: in data set [1], the Activity stood at 68%. Moreover, the IC50 in data set [2] was 4.39 µM.
For `CN1CCN(c2ccc(Nc3nccc(Nc4cccc(S(N)(=O)=O)c4)n3)cc2)CC1`, in that order: 80% and 7.25 µM.
`Cc1cccc(Nc2ccnc(Nc3ccc(N4CCN(C)CC4)cc3)n2)c1`: the IC50 in data set [3] was found to be 0.14 µM; in data set [4], 11 µM; in data set [2], 0.431 µM; in data set [5], 2.1 µM. This compound also yielded an Activity in [1] of 94%. The EC50 at 72 h in data set [6] stood at 7.1 µM; in data set [7], 1 µM.
In the case of `Cc1cc(Nc2nccc(Nc3ccccc3C(N)=O)n2)ccc1N1CCN(C)CC1`, the Activity in data set [1] is on record as 92%. In data set [2], the 50% inhibitory concentration (IC50) worked out at 1.06 µM.
For `CN1CCN(c2ccc(Nc3nccc(Nc4ccccc4C(N)=O)n3)cc2)CC1`, in that order: 91% and 1.5 µM.
As for `Cc1cc(Nc2nccc(Nc3cccc(S(N)(=O)=O)c3)n2)ccc1N1CCN(C)CC1`, the IC50 in data set [3] was 0.126 µM; in data set [4], above 150 µM; in [2], 3.86 µM; in data set [5], 4.1 µM. In addition, the Activity in [1] is 66%. Also, the concentration for a half-maximal effect (EC50) at 72 h was 4.2 µM in data set [6] and above 100 µM in [7].
For the compound `Cc1cccc(Nc2ccnc(Nc3cccc(C)c3)n2)c1`, in [1], the Activity is on record as 94%.
Regarding `c1cc(Nc2ccc(N3CCOCC3)cc2)nc(Nc2ccc(N3CCOCC3)cc2)n1`, in data set [1], the Activity is given as 25%.
For `NS(=O)(=O)c1cccc(Nc2ccnc(Nc3ccc(N4CCOCC4)cc3)n2)c1`, the IC50 is 0.129 µM in data set [3], above 100 µM in data set [4], 8.97 µM in data set [2] and 7.1 µM in data set [5]. In data set [1], this compound registered an Activity of 35%. The values for the EC50 at 72 h in data set [6] and in data set [7] were 9.4 µM and 37 µM, respectively.
In the case of `Cc1cc(Nc2ncc(C#N)c(Nc3cccc(S(C)(=O)=O)c3)n2)ccc1N1CCN(C)CC1`, the Activity in data set [1] is on record as 92%. Further, the IC50 in data set [2] is 4.72 µM.
`Cc1cccc(Nc2ncc(C#N)c(Nc3cccc(C)c3)n2)c1` came in with an Activity in data set [1] of 40%.
Regarding `Cc1cccc(Nc2ccnc(Nc3ccc(N4CCN(C)CC4)c(C)c3)n2)c1`, the IC50 in data set [3] was 0.05 µM; in data set [4], above 150 µM; in data set [2], 0.647 µM; in data set [5], 1.8 µM. In data set [1], this compound came in with an Activity of 94%. For the same compound, the EC50 at 72 h in data set [6] was determined as 3.5 µM; in data set [7], 2 µM.
In turn, `Cc1cc(Nc2ncc(C#N)c(Nc3cccc(S(N)(=O)=O)c3)n2)ccc1N1CCN(C)CC1` gave an Activity in [1] of 94%. Further, the IC50 in data set [2] came to 5.56 µM.
In turn, `CNC(=O)c1cnc(Nc2ccc(N3CCOCC3)cc2)nc1Nc1cccc(OC(C)C)c1` showed an IC50 in data set [8] of 0.759 µM. The compound also yielded an Activity in data set [9] of 19%.
With `Cc1cccc(Nc2ncc(C(N)=O)c(Nc3cccc(C)c3)n2)c1`, in data set [1], the Activity is 96%.
Take `Cc1cc(Nc2ncc(C#N)c(Nc3cccc(S(=O)(=O)NC(C)(C)C)c3)n2)ccc1N1CCN(C)CC1`: the IC50 in data set [3] is above 100 µM; in [4] it was above 150 µM; in data set [2] it was 4.56 µM; in data set [5], above 100 µM. Besides, the Activity in [1] was 31%. For the same compound, the EC50 at 72 h in data set [6] is above 100 µM; in data set [7] it was 45.4 µM.
Consider `COc1cnc(Nc2ccc(N3CCN(C)CC3)c(C)c2)nc1Nc1cccc(S(N)(=O)=O)c1`, for which the Activity in [1] stood at 88%. Also, the IC50 in data set [2] came to 5.26 µM.
Turning to `CN1CCN(c2ccc(Nc3ncc(C#N)c(Nc4ccccc4C(N)=O)n3)cc2)CC1`, the IC50 in data set [8] was found to be 0.04 µM. For the same compound, the Activity in data set [9] worked out at 43%.
The like results for `CNC(=O)c1cnc(Nc2ccc(N3CCN(C)CC3)cc2)nc1Nc1cccc([N+](=O)[O-])c1` were, in that order, 0.138 µM and 16%.
With `Cc1cc(Nc2ncc(C#N)c(Nc3ccccc3C(N)=O)n2)ccc1N1CCN(C)CC1`, the results for the Activity in data set [1] and in data set [9] were 94% and 99%, respectively. Further, the IC50 was found to be 0.009 µM in data set [8] and 3.93 µM in data set [2].
Take `O[C@@H](c1cc(C(F)(F)F)nc2c(C(F)(F)F)cccc12)[C@H]1CCCCN1` [(S,R)-MEFLOQUINE]: in [2], the IC50 worked out at 0.07 µM.
The same measure, in the same setting: the same measure for `C[C@H]1[C@@H](O)O[C@@H]2O[C@@]3(C)CC[C@H]4[C@H](C)CC[C@@H]1[C@@]24OO3` [ARTENIMOL]: 0.00254 µM.
In the case of `CCN(CC)CCCC(C)Nc1ccnc2cc(Cl)ccc12` (stereo not drawn) [CHLOROQUINE], the Activity in data set [1] was found to be 45%.
